Results collected from several papers.
Host: human

COc1cc(C(=O)NC2CCN(C)CC2)c(F)cc1Nc1ncc(C(F)(F)F)c(Oc2cccc3c2C(=O)N(C)C3)n1  CL/F (plasma; oral; 100 mg; multiple doses, once daily, patients): 10.4 L/h
c1cnc2ccc(Nc3nc(NC4CC4)c4nc[nH]c4n3)cc2c1  CL/F (plasma; oral; 400 mg/m²; patients): 115 L/h
CCOc1ccc(Cc2cc([C@@H]3O[C@H](CO)[C@@H](O)[C@H](O)[C@H]3O)ccc2Cl)cc1  CL/F (plasma; oral; multiple doses, steady state): 21.1 L/h
CS(=O)(=O)CCC#N  CL/F (plasma; oral; 100 mg; single dose, fasted): 0.3 mL/min/kg
CCNCCCNC/C=C\CNCCCNCC  clearance (plasma; intravenous; 100 mg; patients, infusion): 5510 mL/min
OC[C@H]1O[C@@H](c2ccc(Cl)c(Cc3ccc(O[C@H]4CCOC4)cc3)c2)[C@H](O)[C@@H](O)[C@@H]1O  renal clearance (urine; oral; 25 mg; single dose): 21.1 mL/min
Cc1ccc(C(=O)N(CCCN)[C@@H](c2oc3cc(Cl)ccc3c(=O)c2Cc2ccccc2)C(C)C)cc1  clearance (plasma; intravenous; 5 mg/m²; single dose, patients, infusion): 20.5 mL/min
Cn1cc(-c2cnc3cnn(S(=O)(=O)c4cnc5ccc(-c6cnn(C)c6)cn45)c3c2)cn1  CL/F (plasma; oral; 300 mg; single dose, fasted, healthy volunteers): 12.8 L/h
